We go through 47 sequences from the EternaBench riboswitch data.

For the series, the system named is MS2 coat protein. Briefly: apparent Kd, MS2 coat protein; higher = weaker binding; RNA-MaP array. The method in brief: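 Apparent Kd is the median of per-cluster binding-curve fits for designed RNAs transcribed from sequenced DNA templates on an Illumina sequencing chip. The RNAs were incubated at room temperature with fluorescently labeled MS2 coat protein at 1.5 nM to 3 μM, with or without input ligand, and designs measured on fewer than 10 clusters were excluded.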

The mark [1] stands for this setting: designed as: ON switch for flavin mononucleotide, no ligand.
[2] abbreviates: ligand present: flavin mononucleotide, designed as: ON switch for flavin mononucleotide.
Where [3] appears, read: designed as: ON switch for tryptophan, no ligand.
[4] abbreviates: ligand present: tryptophan, designed as: ON switch for tryptophan.
[5] abbreviates: designed as: OFF switch for flavin mononucleotide, no ligand.
Where [6] appears, read: ligand present: flavin mononucleotide, designed as: OFF switch for flavin mononucleotide.
[7] abbreviates: designed as: OFF switch for tryptophan, no ligand.
[8] abbreviates: ligand present: tryptophan, designed as: OFF switch for tryptophan.
The mark [9] stands for this setting: designed as: OFF switch for theophylline, no ligand.
Where [10] appears, read: ligand present: theophylline, designed as: OFF switch for theophylline.

“AACGGCUGCGCGUAGGAUAUGGCCCAUCCAACAUGAGGAUCACCCAUGUGCCACGAUGAGACUUCCCAGAAGGACGGUGCGAUGAG”: the apparent Kd – broadly, a dissociation constant that holds for the conditions of the assay – by setting is: under setting [1], 18.4 nM; under setting [2], 11.6 nM.

In the case of “CCGGGCAGUUUAGGAUAUACACGUGAUUCAUGCGUAGAAGGAAAUCACAGAAUAGUUUCCUGGACAUGAGGAUCACCCAUGUAG”, the “apparent Kd” value is, setting by setting: under setting [1], 252 nM; under setting [2], 147 nM.

In the case of “UACCUUAACACGGCCGCCACUCUCUAAUAGGAUCAUGGUACCGCACAUGAGGAUCACCCAUGUUUGAGGACCGGGUGUUAUGAAG”, the “apparent Kd” value under setting [3] turned out to be 15.1 nM and the “apparent Kd” value under setting [4] amounted to 28.7 nM.

In the case of “GUAACGGGAAGCAGUGGCUUGACAUGAGGAUCACCCAUGUACAGAAGGGACGAUUACGUAAUGCGUCAGGAUAUGUGCCGUAGA”, the “apparent Kd” value runs as follows: under setting [1], 48 nM; under setting [2], 28.1 nM.

For “GCAUAACAUGAGGAUCACCCAUGUGAGGAUAUUCCCUCCGGCAAUUGCUCCCAAGAGGGAAGAAGGCACAGUGG”, the “apparent Kd” value worked out at 146 nM under setting [5] and 66.1 nM under setting [6].

Consider “CUCAGCGGGCUAGGAUAUGGCCUGUGGUUUAGGCCAGAAGGAGCUCACUAAGCACAUGAGGAUCACCCAUGUCUCAAUGCCUGA”, for which the “apparent Kd” value under setting [1] amounted to 14.8 nM and the “apparent Kd” value under setting [2] worked out at 8.84 nM.

For “UACGGUCAUAGAGGAUAUAGAUCGCGCAACGGUUUCGUGGCCCACAUGAGGAUCACCCAUGUUAUCUAGAAGGCUAUGAGUCGC”, the “apparent Kd” value came out at 6.82 nM under setting [5] and 6.8 nM under setting [6].

For the sequence “CCAGCGAGUUAGACCUUACAUGAGGAUCACCCAUGUUGGCGUAGAAGGACGCUCAUAAGCACUGCGUAGGAUAUACUCACCAAU”, the “apparent Kd” value by setting is: under setting [5], 7.99 nM; under setting [6], 10.4 nM.

As to “AUACAAGCAAUGGAGGAUAUCGCAGAAAUCACAUGAGGAUCACCCAUGUCUUACCGUAUGUCGAGCGAGAAGGCCACGGUGCGAGU”, the “apparent Kd” value under setting [1] turned out to be 35.5 nM and the “apparent Kd” value under setting [2] is 17.3 nM.

Turning to “CUAAAACAUGAGGAUCACCCAUGUGUUUAGCGCAGAGGAUAUUGGGAUUGGUUGCUCGCUCAAGAAGGCUGAUUGG”, the “apparent Kd” value reads like this: under setting [1], 8.55 nM; under setting [2], 7.02 nM.

Consider “AAACAUGAGGAUCACCCAUGUAGAAUAAUCAGACGUUUGAACAGAAGGUGAAAACAAAUAAAACUCAAGGAUAUGUAACUAAAA”, for which the “apparent Kd” value reads like this: under setting [1], 65.6 nM; under setting [2], 52.5 nM.

Consider “GACAGCAUCCGAGGAUAUAUGUACGUAAUCAAACCACAUGAGGAUCACCCAUGUCCUCUAGGUUCAUAGAAGGCGGUUUAGCGU”, for which the “apparent Kd” value by setting is: under setting [5], 455 nM; under setting [6], 750 nM.

In the case of “GUUGUCAUCCAAGGAUAUUGUAAAAGGAGUGGGCAAGAAGGUGGAGAGCAUUGAUGAAGGUACACAUGAGGAUCACCCAUGUUC”, the “apparent Kd” value reads like this: under setting [1], 33.6 nM; under setting [2], 14.8 nM.

On to “UUUAUACAUGAGGAUCACCCAUGUGAGGAUAUAAAGGCGGACACUGCUGUCGAUCGCUUUAGAAGGCACUGGAU”, for which the “apparent Kd” value runs as follows: under setting [5], 15.8 nM; under setting [6], 20 nM.

As to “GACUGGAGGAGAGGAUAUGCAAAGACUCUAUUCGCAGAAGGCUCGUGCGGUCAACAUGAGGAUCACCCAUGUCUGGCGACAUGC”, the “apparent Kd” value runs as follows: under setting [5], 6.26 nM; under setting [6], 8.62 nM.

Turning to “AUUAGAAUGCGAGGAUAUGGUAAAUUCAUGCAUCCAGAAGGCGCGUCAGUAGAACAUGAGGAUCACCCAUGUGAUUGUUGUGGC”, the “apparent Kd” value under setting [5] was determined as 22.8 nM and the “apparent Kd” value under setting [6] was found to be 26.9 nM.

In the case of “GCAAAAGCGCUCUAGAGACAUGAGGAUCACCCAUGUGUGGGUAGAAGGUCCUACGUACCAUUAAGGAAGGAUAUACACAUAUAU”, the “apparent Kd” value is, setting by setting: under setting [1], 1090 nM; under setting [2], 540 nM.

Regarding “CGCUACAUAGCGGCCGCCACUGUCAUGGCUACGAUAGGUCACUCGUACAUGAGGAUCACCCAUGUCAGGACCGGGCUAUCCUCGC”, the “apparent Kd” value reads like this: under setting [7], 92.9 nM; under setting [8], 203 nM.

In the case of “CCUUUUAUUAAUGAUACCAGCGUAUUAAGCAUCACCUUGGACAUGAGGAUCACCCAUGUACGCCCUUGGCAGCAUACCACUGGGU”, the “apparent Kd” value under setting [9] was determined as 42.5 nM and the “apparent Kd” value under setting [10] came to 53.4 nM.

With “GACAGCGAAGGAUAUACAUGAGGAUCACCCAUGUCUCACUAACGUAGCCGCGGGUAAUGUAGAAGGUCGCGAUG”, the “apparent Kd” value under setting [5] amounted to 191 nM and the “apparent Kd” value under setting [6] was 65.4 nM.

As to “UCUCACAUGAGGAUCACCCAUGUUAAGGCCCGAGGACCGGUACGGCCGCCACUCGUUGGAAGCCGGUAACGUACGAAUCUUCCGU”, the “apparent Kd” value is, setting by setting: under setting [3], 17.9 nM; under setting [4], 24 nM.

Take “CCGGGCGCUUAACAGGAUAUAGCAGUACAUACAUGAGGAUCACCCAUGUCUAUCUUGUAAUAAAGCUAGAAGGGUUCAUCCGAGGU”: the “apparent Kd” value runs as follows: under setting [1], 14 nM; under setting [2], 9.84 nM.

In the case of “AAACUACGACAUGAGGAUCACCCAUGUACUCCGCUAACUACACAGGAUAUAGUGAGGCCAGAGCUCUAGAAGGGUGUUAAUACG”, the “apparent Kd” value by setting is: under setting [1], 40.3 nM; under setting [2], 28.2 nM.

“ACAAUAAAUCAAGGAUAUGAACGAAGCAAGUGAUCAGAAGGUGAAAUAAACCCAUAAACUCCAACAUGAGGAUCACCCAUGUGA”: the “apparent Kd” value is, setting by setting: under setting [1], 54 nM; under setting [2], 35.5 nM.

Consider “UUCACGGGCACGGCCGCCACUAACCAACAUGAGGAUCACCCAUGUGUAUUGGACGACCUCUUUGCUAGGACCGGGUGUAUGGUUC”, for which the “apparent Kd” value turned out to be 24.8 nM under setting [7] and 30.5 nM under setting [8].

“AGGCCAUCCAAGAAGGCUUACAACAUGAGGAUCACCCAUGUCACGGAGAUGUAUAACAUCUACUAAGAGGAUAUUGGGAGAGCU”: the “apparent Kd” value under setting [1] turned out to be 241 nM and the “apparent Kd” value under setting [2] is 37.4 nM.

Regarding “CGCGACUUCAGAGGAUAUGUGCGUGUCACAUGAGGAUCACCCAUGUAAGGUUACCUACGACCGGGACAGAAGGCUGACCCAAAA”, the “apparent Kd” value reads like this: under setting [1], 61 nM; under setting [2], 19.6 nM.

In the case of “CACUGACAUGAGGAUCACCCAUGUCUCCUGCUUGUAGGAUAUAGGUGGUCGCUGGACAGUCUAGAAGGACAUGUAA”, the “apparent Kd” value runs as follows: under setting [1], 54.7 nM; under setting [2], 49.5 nM.

Consider “AGACCGGCUCAGGAUAUGUACAGGACAUACUCAACAGAAGGGAGUACAUGAGGAUCACCCAUGUCUGGGUAGAU”, for which the “apparent Kd” value is, setting by setting: under setting [5], 488 nM; under setting [6], 371 nM.

“CCGAGCACAGGAUAUACAUGAGGAUCACCCAUGUAUACGAAUACGACACAUCCUGCGUGUAGAAGGGUGGCAAA”: the “apparent Kd” value runs as follows: under setting [5], 6.47 nM; under setting [6], 6.22 nM.

Consider “CCACCCGACAUGAGGAUCACCCAUGUAGAUGAUCCUGUACCAUAGGAUAUAGGCGUAAGAGAGAUCUAGAAGGAUGUACAACCC”, for which the “apparent Kd” value came out at 108 nM under setting [5] and 73.5 nM under setting [6].

On to “GCUGCACAUGAGGAUCACCCAUGUACCCUACUGAGAGGAUAUGUGAUCCGUUAGCAAUCCACAGAAGGCUCGGUUC”, for which the “apparent Kd” value under setting [1] is 51.2 nM and the “apparent Kd” value under setting [2] was 10.5 nM.

With “ACAUGAGGAUCACCCAUGUCCUAAAAUGAGGCGAAUACGGCCAAGGAUAUUGGAACAACAGAAGUCAAGAAGGUGGCUAAAUUA”, the “apparent Kd” value worked out at 56.7 nM under setting [1] and 28.3 nM under setting [2].

As for “AUGUUAAGACAGGAUAUCCAAGCUCUAGCGUCAGGAGAAGGGUCAACAUGAGGAUCACCCAUGUGUAGUCUUCG”, the “apparent Kd” value came to 7.48 nM under setting [5] and 15.2 nM under setting [6].

Turning to “UACAAGUACUAGAAGGAUCGAACCGAAGGUGUGAUAGGAUAUAGAGACAUGAGGAUCACCCAUGUAGGAGUGCAGUCAUACAUU”, the “apparent Kd” value under setting [5] stood at 27.9 nM and the “apparent Kd” value under setting [6] worked out at 23.4 nM.

As to “GGUGGGUCAGGAUAUCCCACACAAUUGCGAACGCGAUGCAGGGAGAAGGGACAUGAGGAUCACCCAUGUGGGAC”, the “apparent Kd” value was determined as 54.4 nM under setting [5] and 64.9 nM under setting [6].

“ACGGGUGACAAGAAGGGCUAGGUAACAUGCCGUAGACUAGAAUAACAUGAGGAUCACCCAUGUAAGCAGGAUAUUGUAUAAUAA”: the “apparent Kd” value turned out to be 156 nM under setting [1] and 52.8 nM under setting [2].

As for “AAAAGGGCAGGAUAUACAUGAGGAUCACCCAUGUUAAAGCCAACAAGAAGUUCCACUGGUAGAAGGGCCAUAGA”, the “apparent Kd” value runs as follows: under setting [5], 8.89 nM; under setting [6], 8.55 nM.

Turning to “CGACAUUAAACAUGAGGAUCACCCAUGUGACCCUAUUGUCCAAAGGAUAUCUUAUGAAUAGAGAAAGAGAAGGUUGUAUUCCCA”, the “apparent Kd” value is, setting by setting: under setting [5], 241 nM; under setting [6], 196 nM.

“AGACGGUUACAGGAUAUGACUACUGCUAGAGCAUCAGAAGGGUAUACAUGAGGAUCACCCAUGUCUUCACGGCG”: the “apparent Kd” value under setting [5] was found to be 10.1 nM and the “apparent Kd” value under setting [6] is 9.62 nM.

Regarding “AAAGGUCAGGAGAAGGUGCCUCUAUUACGUCGGCAAGGAUAUCCACAGCGGGCGAUUAUGCGUACAUGAGGAUCACCCAUGUUA”, the “apparent Kd” value under setting [5] was found to be 92.3 nM and the “apparent Kd” value under setting [6] came out at 43.5 nM.

For the sequence “AUCUUAGGUGAGAAGGUGGACACAUGAGGAUCACCCAUGUUGAUGGUCUUGUAGCGUUUGCAAGCCAAGGAUAUCAUCUACGGC”, the “apparent Kd” value is, setting by setting: under setting [1], 27.4 nM; under setting [2], 19.8 nM.

Consider “GCUACCACCGCAGGAUAUAAUCGGACACUCGUAGCGUUGCGAACAUGAGGAUCACCCAUGUCUAUUUAGAAGGGCGCAUGGGAU”, for which the “apparent Kd” value by setting is: under setting [1], 78.8 nM; under setting [2], 42.6 nM.

On to “CACACCGAAGGAUAUACUACUGCUAUUUAGAGUGAGGGCGAACAUGAGGAUCACCCAUGUAGAAGGUCGAGAAA”, for which the “apparent Kd” value was 17.5 nM under setting [5] and 20.6 nM under setting [6].

For “ACAUACUUGGGAGGAUAUAUGUUCGUACGCUCGAUAGAAGGCCCAGAAGUAUAAGACAUGAGGAUCACCCAUGUGGCAAGCGUU”, the “apparent Kd” value under setting [1] is 11.4 nM and the “apparent Kd” value under setting [2] worked out at 8.78 nM.

In the case of “UGCGAUGAACCUGAUACCAGAUGUAUUUGCUCCUCGGACAACAUGAGGAUCACCCAUGUCAUCCCUUGGCAGCAGGAGCGAAAGC”, the “apparent Kd” value turned out to be 11.9 nM under setting [9] and 44.1 nM under setting [10].

Turning to “CCACAGACAUGAGGAUCACCCAUGUAGUUGGGCGUGUCAUCUCAGGAUAUGGCAACGCUUAUGAGCCAGAAGGGAGAAGGUUAU”, the “apparent Kd” value runs as follows: under setting [5], 13.4 nM; under setting [6], 12.8 nM.
